The values that follow come from ChEMBL document CHEMBL1152949, “Synthesis and biological evaluation of febrifugine analogues as potential antimalarial agents” (Bioorg Med Chem, 2009).

Usually IC50 stands for the concentration that gives 50% inhibition. The low end stands for higher potency, the high end for lower potency. Usually ED50 stands for the dose at which the effect has come halfway, by size or by number of responders. Lower therefore signals an effect at a small dose.

Data set [1] has as its system Plasmodium falciparum. In words: Antiplasmodial activity after 48 hrs against chloroquine-resistant Plasmodium falciparum W2 in human erythrocytes by [3H]hypoxanthine uptake. The data set is classed as functional, organism-based. An outline of the steps:
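Chloroquine-resistant W2 P. falciparum grown in RPMI 1640 with 6% human erythrocytes and 10% human serum, under 5% CO2, 5% O2, 90% N2 at 37°C. Sensitivity tested by semi-automated micro-dilution. [3H]hypoxanthine incorporation measured across compound concentrations, and IC50 derived from it.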

A short description of data set [2]: Toxicity in Plasmodium berghei infected ICR mice (Mus musculus) dosed intraperitoneally once daily for 4 days by Thompson test. In kind it is organism-based. The note with it: in vivo, ip.
Data set [3] is described as follows: Therapeutic index, ratio of MTD for Plasmodium berghei infected ICR mice (Mus musculus) to MCD for Plasmodium berghei. The note with it: read-out: TI.
Data set [4] has as its system Plasmodium berghei. The experiment in a line: Antimalarial activity against Plasmodium berghei infected ICR mice (Mus musculus) daily oral or subcutaneous dose for 8 days by Thompson test. The note with it: for ED50: Plasmodium berghei, po or sc, 192 h.

SMILES strings stand for the structures. ≈ marks a conversion by molar mass, not a printed value.

Turning to `O=C(C[C@H]1NCC[C@@H]1O)Cn1cnc2ccccc2c1=O`, in data set [1], the IC50 was 0.56 ng/mL (≈ 1.95 nM). Further, the MTD at 96 h in data set [2] turned out to be 144 mg/kg. Further, the selectivity ratio in data set [3] was determined as 17. Further, in data set [4], the MCD is 8.4 mg/kg and the 50% effect level (ED50) was put at a dose of 1.6 mg/kg.
On the same counts, the results for `O=C(C[C@H]1NCC[C@@H]1O)Cn1cnc2cccnc2c1=O` are 0.12 ng/mL (≈ 0.416 nM), 345 mg/kg, 111, 3.1 mg/kg and 0.44 mg/kg.
`O=C(C[C@H]1NCC[C@@H]1O)Cn1cnc2ccc(F)cc2c1=O` yielded an IC50 in data set [1] of 0.26 ng/mL (≈ 0.852 nM). In data set [2], this compound had an MTD at 96 h of 425 mg/kg. In data set [3], the selectivity ratio worked out at 63. In data set [4], this compound returned an MCD of 6.8 mg/kg and an ED50 of 1.1 mg/kg.
For `O=C(C[C@H]1NCC[C@@H]1O)Cn1cnc2cccc(C(F)(F)F)c2c1=O`, in that order: 0.23 ng/mL (≈ 0.647 nM), 335 mg/kg, 71, 4.7 mg/kg and 0.74 mg/kg.
For `O=C(C[C@H]1NCC[C@@H]1OCc1ccccc1)Cn1cnc2cccnc2c1=O`, in that order: 0.14 ng/mL (≈ 0.37 nM), 102 mg/kg, 132, 0.77 mg/kg and 0.14 mg/kg.
On the same counts, the results for `O=C(C[C@H]1NCC[C@@H]1O)Cn1cnc2cnccc2c1=O` are 0.31 ng/mL (≈ 1.08 nM), 338 mg/kg, 51, 6.6 mg/kg and 1.2 mg/kg.
Regarding `O=C(C[C@H]1NCC[C@@H]1O)Cn1cnc2ccc(F)c(F)c2c1=O`, the midpoint of inhibition in data set [1], the IC50, lay at 0.4 ng/mL (≈ 1.24 nM). The same compound had an MTD at 96 h in data set [2] of 379 mg/kg. Besides, in data set [3], the selectivity ratio is 43. In data set [4], the MCD stood at 8.9 mg/kg and the ED50 worked out at 1.7 mg/kg.
For `O=C(C[C@H]1NCC[C@@H]1O)Cn1cnc2ccncc2c1=O`, in that order: 0.14 ng/mL (≈ 0.486 nM), 310 mg/kg, 107, 2.9 mg/kg and 0.49 mg/kg.
On the same counts, the results for `O=C(C[C@H]1NCC[C@@H]1O)Cn1cnc2ncccc2c1=O` are 0.34 ng/mL (≈ 1.18 nM), 439 mg/kg, 74, 5.9 mg/kg and 1.3 mg/kg.
On the same counts, the results for `O=C(C[C@H]1NCC[C@@H]1O)Cn1cnc2cccc(F)c2c1=O` are 0.29 ng/mL (≈ 0.95 nM), 399 mg/kg, 56, 7.1 mg/kg and 1 mg/kg.
In data set [1], `CC(C)(C)c1cccc2ncn(CC(=O)C[C@H]3NCC[C@@H]3O)c(=O)c12` had a concentration for half-maximal inhibition (IC50) of 2.9 ng/mL (≈ 8.44 nM). The compound further showed an MTD at 96 h in data set [2] of 429 mg/kg. The selectivity ratio in data set [3] was determined as 11. Moreover, in data set [4], the MCD stood at 39 mg/kg and the 50% effect level (ED50) was put at a dose of 8.7 mg/kg.
For `O=C(C[C@H]1NCC[C@@H]1O)Cn1cnc2ccc(C(F)(F)F)cc2c1=O`, in that order: 0.28 ng/mL (≈ 0.788 nM), 440 mg/kg, 56, 7.9 mg/kg and 1.5 mg/kg.
On the same counts, the results for `COc1cccc2c(=O)n(CC(=O)C[C@H]3NCC[C@@H]3O)cnc12` are 0.57 ng/mL (≈ 1.8 nM), 51 mg/kg, 10, 4.9 mg/kg and 1.5 mg/kg.
For `COc1ccc2c(=O)n(CC(=O)C[C@H]3NCC[C@@H]3O)cnc2c1`, in that order: 0.62 ng/mL (≈ 1.95 nM), 55 mg/kg, 10, 5.6 mg/kg and 1.7 mg/kg.
`CC(C)(C)c1ccc2ncn(CC(=O)C[C@H]3NCC[C@@H]3O)c(=O)c2c1`: the IC50 in data set [1] is 3.4 ng/mL (≈ 9.9 nM). Further, the MTD at 96 h in data set [2] worked out at 504 mg/kg. Moreover, the selectivity ratio in data set [3] came to 12. In data set [4], this compound displayed an MCD of 42 mg/kg and an ED50 of 10 mg/kg.
For `O=C(C[C@H]1NCC[C@@H]1OCc1ccccc1)Cn1cnc2cccc(C(F)(F)F)c2c1=O`, in that order: 0.19 ng/mL (≈ 0.427 nM), 88 mg/kg, 128, 0.69 mg/kg and 0.12 mg/kg.
Compound `CCN(CC)CCCC(C)Nc1ccnc2cc(Cl)ccc12` (stereo not drawn) [CHLOROQUINE] showed an MTD at 96 h in data set [2] of 240 mg/kg. Moreover, in data set [4], the MCD turned out to be 40 mg/kg and it took a dose of 4.5 mg/kg to reach the 50% effect level (ED50).
Consider `O=C(C[C@@H]1NCCC[C@H]1O)Cn1cnc2ccccc2c1=O` [FEBRIFUGINE], for which inhibition in data set [1] was half-maximal at 0.76 ng/mL (≈ 2.52 nM) (IC50). In data set [2], the MTD at 96 h turned out to be 35 mg/kg. The selectivity ratio in data set [3] amounted to 3. In addition, in data set [4], the MCD turned out to be 12 mg/kg and it took a dose of 2.3 mg/kg to reach the 50% effect level (ED50).
